TRPC6 act: mouse TRPC6 channel activation; B-score at 10 µM; Q61143; AID 2550; HEK293-TRPC6 membrane potential dye fluorescence; stronger effect = higher value; hit rate 0.13% among 310,000;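 active = B-score of the integrated fluorescence ratio above library mean plus 3 SD, and starting fluorescence ratio within library mean plus 5 SD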;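 also: higher score means more depolarization so channel activation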
TRPC6 inhibitor: blocks the mouse TRPC6 cation channel; Q61143; B-score at 10 µM; AID 2553; hit rate 1.1% among 310,000; HEK293-TRPC6, membrane potential dye, ACh-evoked depolarization; stronger effect = lower value;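 active = B-score under library mean minus 3 SD, initial fluorescence not abnormally high, positive integrated signal ratio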;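 also: B-score derived from integrated fluorescence ratio over the kinetic read; more negative B-score means stronger inhibition of depolarization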
TRPC4 act: TRPC4 (mouse) channel activation; HEK293 TRPC4beta/mu-opioid, Fluo4 calcium fluorescence; stronger effect = higher value; hit rate 0.49% among 310,000; AID 2237; B-score at 10 µM; Q9QUQ5;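 active = B-score above 5 SD of library B-scores, and initial fluorescence ratio not above library mean plus 5 SD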;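 also: positive B-score marks a calcium rise read as TRPC4 activation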
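Assay system: HEK293 stable line with TRPC4beta plus mu-opioid receptor; schedule: 45 min room-temperature Fluo4 loading, 110 s read; technique: kinetic Fluo4 calcium fluorescence; evaluation: integrated baseline-normalised fluorescence ratio, converted to per-well B score; controls: buffer (low) and maximal DAMGO (high)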
TRPC4 potent: TRPC4 (mouse) allosteric potentiation; Q9QUQ5; HEK293 TRPC4beta/mu-opioid, DAMGO EC20, Fluo-4 Ca2+ flux; stronger effect = higher value; B-score at 10 µM; hit rate 0.42% among 310,000;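 active = B-score of calcium response area above 5 SD of library B-scores, with initial fluorescence ratio within 5 SD of library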
TRPC4 block: blocks the mouse TRPC4 cation channel; AID 2247; HEK293 TRPC4beta/mu-opioid, DAMGO-evoked Fluo4 calcium flux; stronger effect = lower value; hit rate 0.39% among 300,000; B-score at 10 µM;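 active = B-score over 3 SD under the library average, no early fluorescence shift, positive overall ratio signal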
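Assay system: HEK293 cells with stable TRPC4beta plus mu-opioid receptor expression; Probe or stimulus: DAMGO in two steps, submaximal then maximal; Dosing: single-point compound dosing; Measured by: Fluo4 calcium-dye fluorescence, kinetic read; Read-out basis: B score from integrated Fluo4 fluorescence ratio.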
Kir21 inh: Kir2.1 (mouse) channel inhibition; P35561; HEK293-Kir2.1, FluxOR thallium flux fluorescence; stronger effect = lower value; B-score at 10 µM; hit rate 0.85% among 310,000; AID 1672;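 active = fluorescence ratio B-score at or below minus 3 SD of library scores, with starting-brightness B-score within 2 SD, cut at about -4.2 in these data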;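 also: channel flux triggered by added potassium and thallium sulfate stimulus; B-score of peak minus minimum fluorescence over baseline after thallium stimulus; more negative B-score means stronger Kir2.1 block with less thallium influx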
TRPC4 sel inh 2: mouse TRPC4 off-target activity of TRPC6 inhibitors, second screen. AID 2776. shares compounds with TRPC6 inhibitor. inhibition, % at 10 µM. HEK293 TRPC4/MOR, membrane potential dye fluorescence; channel activated by saturating DAMGO dose. hit rate 42% among 920;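 active = compounds whose fluorescence signal differed from control wells by over 3 SD, either direction, in both duplicate plates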
TRPC4 spec: selectivity of TRPC6 inhibitors: effect on mouse TRPC4; shares compounds with TRPC6 inhibitor; HEK293 TRPC4/mu-opioid, membrane potential fluorescence; activity change, negative = inhibition, % at 10 µM; hit rate 61% among 920;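 active = rise or fall in signal beyond 3 SD of buffer-only wells in both replicate plates, either sign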;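 also: integrated kinetic ratio of fluorescence range over baseline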
HEK293 MPD ctr 2-1: parental HEK293 nonspecific activity of TRPC6 inhibitors, second screen; AID 2779; parental HEK293 membrane potential dye fluorescence; maximal acetylcholine challenge after compound addition; signal change vs control, % at 10 µM; hit rate 31% among 920; shares compounds with TRPC6 inhibitor;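 active = membrane potential signal moving either way by over 3 SD of the maximum-effect control, in both duplicate plates, meaning non-specific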
HEK293 MPD ctr-1: parental HEK293 nonspecific activity of TRPC6 inhibitors | shares compounds with TRPC6 inhibitor | hit rate 60% among 920 | parental HEK293 membrane potential dye fluorescence | membrane potential signal change, % at 10 µM;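 active = membrane potential signal shifting up or down by more than 3 SD of buffer-only wells, on both duplicate plates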
HEK293 MPD ctr-2: parental HEK293 nonspecific activity of TRPC6 modulators; shares compounds with TRPC6 inhibitor; membrane potential dye fluorescence; membrane potential signal change, % at 10 µM; hit rate 51% among 2,400;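 active = membrane potential signal moves up or down beyond 5 SD from buffer-only wells, on both duplicate plates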
HEK293 MPD ctr 2-2: second counter-screen for TRPC6 modulators: effect in parental HEK293 cells. inhibition, % at 10 µM. hit rate 14% among 2,400. membrane potential dye fluorescence; after compound, maximal acetylcholine stimulation. shares compounds with TRPC6 inhibitor;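 active = membrane potential signal drops by more than 5 SD from the mean control signal, in both duplicate plates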
TRPC4 ctr mod: selectivity of TRPC6 modulators against mouse TRPC4. shares compounds with TRPC6 inhibitor. HEK293 TRPC4/mu-opioid, membrane potential fluorescence. percent change from control (negative = decrease, positive = increase), % at 10 µM. hit rate 69% among 2,400;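 active = membrane potential signal moved up or down beyond 5 SD of buffer control wells, in both duplicate plates, actives on both sides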
TRPC4/MOR inh 2: second check of whether TRPC6 modulators also affect mouse TRPC4. hit rate 55% among 2,400. shares compounds with TRPC6 inhibitor. HEK293 TRPC4/mu-opioid, membrane potential dye fluorescence; stimulated with maximal-effect DAMGO. inhibition, % at 10 µM;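 active = drop in membrane potential signal beyond 5 SD of the control wells in both duplicate plates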;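 also: TRPC4 counter screen for TRPC6 hits run under conditions tuned for TRPC6 not TRPC4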
TRPC6 block conf: mouse TRPC6 inhibitor confirmation. hit rate 43% among 3,300. HEK293-TRPC6, membrane potential dye, ACh-evoked depolarization. inhibition, % at 10 µM. shares compounds with TRPC6 inhibitor;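 active = fluorescence ratio falls more than 5 SD below the full-stimulation control mean, in both duplicate runs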;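 also: integrated fluorescence ratio of peak minus minimum over baseline after agonist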
TRPC6 act conf: mouse TRPC6 activator confirmation | shares compounds with TRPC6 inhibitor | HEK293-TRPC6 membrane potential dye fluorescence, FDSS | activation, % at 10 µM | hit rate 11% among 2,800;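 active = ratio signal rise beyond 5 SD above unstimulated control wells' mean, seen in both duplicate runs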
Of the large screens only hits and unclear results are named; the others gave an inactive call (follow-up assays come after a bar, where shown); ! = not active in a repeat. Compounds with a hit are over-represented: about 2.9% of the library has one in this group of screens.

N=C1/C(=C\c2coc3ccccc3c2=O)C(=O)N=C2SC=CN12	TRPC6 act 26.4, TRPC6 inhibitor -7.96 | HEK293 MPD ctr-2 640.0% | HEK293 MPD ctr 2-2 118.5% | TRPC4 ctr mod 119.0% | TRPC4/MOR inh 2 77.0% | TRPC6 block conf inactive | TRPC6 act conf 107.0%
CCC(O)CNc1nc(SC)nc2sc3c(c12)CCN(C)C3 (stereo not drawn)	TRPC6 inhibitor -7.2 | HEK293 MPD ctr-2 -167% | HEK293 MPD ctr 2-2 inactive | TRPC4 ctr mod -39% | TRPC4/MOR inh 2 36% | TRPC6 block conf inactive | TRPC6 act conf inactive
CCOc1ccc(C(=O)O/N=C(\N)c2ccccn2)cc1OCC	TRPC6 inhibitor -5.86 | HEK293 MPD ctr-2 -94.0% | HEK293 MPD ctr 2-2 inactive | TRPC4 ctr mod -22.0% | TRPC4/MOR inh 2 inactive | TRPC6 block conf inactive | TRPC6 act conf inactive
CCN(CC)Cc1cc(Nc2ccnc3cc(Cl)ccc23)ccc1O	TRPC6 inhibitor -5.72! | HEK293 MPD ctr-2 -184.5% | HEK293 MPD ctr 2-2 inactive | TRPC4 ctr mod -33.5% | TRPC4/MOR inh 2 51.5% | TRPC6 block conf inactive | TRPC6 act conf inactive
O=C(c1cccc(C(F)(F)F)c1)N1CCN(C2CCCCC2)CC1	TRPC6 inhibitor -5.62 | HEK293 MPD ctr-2 inactive | HEK293 MPD ctr 2-2 inactive | TRPC4 ctr mod 11.0% | TRPC4/MOR inh 2 inactive | TRPC6 block conf 40.0%
C[C@H](NC(=O)c1ccc(Cl)cc1)C(=O)NCCc1ccc(S(N)(=O)=O)cc1	none
CC(=O)c1c(C)nc2cc(Cl)ccc2c1N	TRPC6 inhibitor -5.85 | HEK293 MPD ctr-2 -65.5% | HEK293 MPD ctr 2-2 inactive | TRPC4 ctr mod -12.0% | TRPC4/MOR inh 2 32.5% | TRPC6 block conf inactive | TRPC6 act conf inactive
CCOc1ccccc1/C=C(/NC(=O)c1ccccc1)C(=O)NC(C)c1ccccc1 (stereo not drawn)	none
CC1(C)CCCC2=C1CC1C(=O)N(N)C(=O)C1C2 (stereo not drawn)	none
O=C(Nc1ccccn1)C1CCN(c2ncnc3c2nc2n3CCCCC2)CC1	none
CCOC(=O)C1CCN(S(=O)(=O)c2ccc3c(c2)N(C(C)=O)CC(C)S3)CC1 (stereo not drawn)	none
COc1ccc(-c2nc(-c3cccs3)c(-c3cccs3)[nH]2)cc1OC	TRPC6 inhibitor -5.52 | HEK293 MPD ctr-2 inactive | HEK293 MPD ctr 2-2 inactive | TRPC4 ctr mod inactive | TRPC4/MOR inh 2 inactive | TRPC6 block conf inactive | TRPC6 act conf inactive

Compound activity deposited in PubChem by Johns Hopkins Ion Channel Center.
